In ChEMBL document CHEMBL4020797, “Design, synthesis and evaluation of antitumor acylated monoaminopyrroloquinazolines” (2017):

Legend:
MDA-MB-468 = assay: Antiproliferative activity against human MDA-MB-468 after 72 hrs by MTT assay; type: functional; details: for GI50: MDA-MB-468, 72 h
How it was run: (§1)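 Triple-negative breast cancer cells were exposed to a range of compound concentrations for 72 h, and viable cells were then quantified spectrophotometrically with MTT reagent. GI50 (concentration giving 50% growth inhibition) was derived from dose-response curves by non-linear regression and reported as mean ± SD from at least two independent measurements. The highest concentration tested was 100 μM.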

MDA-MB-231 = assay: Antiproliferative activity against human MDA-MB-231 after 72 hrs by MTT assay; type: functional; details: for GI50: MDA-MB-231, 72 h; how it was run: as §1

| SMILES | GI50 (MDA-MB-468) [µM] | GI50 (MDA-MB-231) [µM] | Activity (MDA-MB-468) | Activity (MDA-MB-231) |
| --- | --- | --- | --- | --- |
| CC(C)C(=O)Nc1ncc2c(ccc3[nH]ccc32)n1 | > 100 | > 100 |  |  |
| CC(=O)Nc1ncc2c(ccc3[nH]ccc32)n1 | > 100 | > 100 |  |  |
| CC(C)(C)C(=O)Nc1ncc2c(ccc3[nH]ccc32)n1 | > 100 | > 100 |  |  |

Stronger by GI50 (MDA-MB-468), values ahead:

| GI50 (MDA-MB-468) [µM] | GI50 (MDA-MB-231) [µM] | SMILES | Activity (MDA-MB-468) | Activity (MDA-MB-231) |
| --- | --- | --- | --- | --- |
| 28.3 | 72.8 | CCC(=O)Nc1ncc2c(ccc3[nH]ccc32)n1 |  |  |
| 0.088 | 0.2 | O=C(Nc1ncc2c(ccc3[nH]ccc32)n1)c1ccc2ccccc2c1 | Dose-dependent effect | Dose-dependent effect |
| 2.02 | 3.46 | CCCC(=O)Nc1ncc2c(ccc3[nH]ccc32)n1 |  |  |
